Source: ChEMBL document CHEMBL1142103, “Bioactive lignans from Peperomia heyneana” (J Nat Prod, 2007)

Legend:
[1] = Selectivity index, ratio of CC50 for C8166 cells to IC50 for HIV1 infected C8166 cells; format: functional
In short: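 Therapeutic index computed as CC50 (MTT viability of uninfected C8166, 72 h) divided by EC50 (inhibition of HIV-1 IIIB syncytium formation in C8166, 3 days), both run in parallel.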

[2] = system: Human immunodeficiency virus 1; assay: Antiviral activity against on HIV1 3b infected C8166 cells assessed as syncytial cell formation after 3 days; format: functional, organism-based; settings: Human immunodeficiency virus 1, 3b, C8166, 72 h
In short: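 C8166 cells (8 × 10^5/mL) seeded with serial concentrations of compound, then infected with HIV-1 IIIB at 1300 TCID50/well; 3 days at 37 °C, 5% CO2. Syncytia (multinucleated giant cells) counted per well under inverted microscope; percent inhibition of syncytium formation versus untreated infected controls gives EC50.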

[3] = Cytotoxicity against C8166 cells by MTT method; format: cell-based; settings: human
In short: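 Uninfected C8166 cells (4 × 10^5/mL) exposed to graded compound concentrations for 72 h at 37 °C, 5% CO2. Supernatant removed, MTT (5 mg/mL stock in PBS) added for 4 h, formazan dissolved in 50% DMF–20% SDS, absorbance read at 595/630 nm. CC50 (50% loss of viable cells) taken from dose-response curve.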

COc1cc([C@H]2O[C@H](c3cc(OC)c4c(c3)OCO4)[C@@H](COC(C)=O)[C@@H]2CO)cc(OC)c1O
Ratio CC50/EC50 [1]: 4.6 | EC50 [2]: 49.8 µM | CC50 [3]: 229 µM

COc1cc(C(c2cc(OC)c(OC)c(OC)c2)C2COC(=O)C2C)cc(O)c1OC (stereo not drawn)
Ratio CC50/EC50 [1]: 5.1 | EC50 [2]: 27.3 µM | CC50 [3]: 140 µM

COc1cc(C(c2cc(OC)c3c(c2)OCO3)[C@@H]2COC(=O)[C@H]2C)cc2c1OCO2 [PEPEROMIN A]
Ratio CC50/EC50 [1]: 8.2 | EC50 [2]: 5.3 µM | CC50 [3]: 43.2 µM

COc1cc([C@@H](c2cc(OC)c3c(c2)OCO3)[C@@H]2COC(=O)[C@H]2C)cc(OC)c1OC [PEPEROMIN B]
Ratio CC50/EC50 [1]: 9.1 | EC50 [2]: 5.4 µM | CC50 [3]: 49.1 µM

COc1cc(C(c2cc(OC)c(OC)c(OC)c2)[C@@H]2COC(=O)[C@H]2C)cc(OC)c1OC [PEPEROMIN C]
Ratio CC50/EC50 [1]: 4.5 | EC50 [2]: 42.6 µM | CC50 [3]: 192 µM

Cc1cn([C@H]2C[C@H](N=[N+]=[N-])[C@@H](CO)O2)c(=O)[nH]c1=O [ZIDOVUDINE]
Ratio CC50/EC50 [1]: > 100000 | EC50 [2]: 0.017 µM | CC50 [3]: 4550 µM
